In PMC3983359 (Journal of Medicinal Chemistry, 2014):
Converted amounts (≈) assume the structure as drawn. “Also recorded” adds a separate entry of the source. Where a name gives a salt, the structure may show the parent alone. One block for each molecule: values may come before it. Peptide text beside a SMILES is read from it. * marks the point of attachment. βNA = c1ccc2cc(N*)ccc2c1

How the values were obtained:
[1] = molecular target: T1, human PPTase (Homo sapiens, UniProt Q9NRN7); assay: Gel-based PPTase assay with the human enzyme; format: biochemical; conditions: concentrations up to 125 μM
T1 sequence (Q9NRN7 1-309): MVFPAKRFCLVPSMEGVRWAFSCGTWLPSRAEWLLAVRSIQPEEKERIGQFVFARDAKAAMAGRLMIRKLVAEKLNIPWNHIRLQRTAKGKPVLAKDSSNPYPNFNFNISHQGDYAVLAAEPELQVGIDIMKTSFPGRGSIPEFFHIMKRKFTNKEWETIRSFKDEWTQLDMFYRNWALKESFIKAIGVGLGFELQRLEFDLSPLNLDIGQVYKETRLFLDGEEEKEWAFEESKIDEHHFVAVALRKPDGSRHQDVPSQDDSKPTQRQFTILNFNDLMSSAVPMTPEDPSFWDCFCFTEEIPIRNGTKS

[2] = molecular target: T2, Sfp-PPTase (Bacillus subtilis, UniProt P39135); assay: Rescue-by-dilution reversibility experiment; format: biochemical; conditions: 100-fold dilution from conditions producing 90% inhibition
T2 sequence (P39135 1-224): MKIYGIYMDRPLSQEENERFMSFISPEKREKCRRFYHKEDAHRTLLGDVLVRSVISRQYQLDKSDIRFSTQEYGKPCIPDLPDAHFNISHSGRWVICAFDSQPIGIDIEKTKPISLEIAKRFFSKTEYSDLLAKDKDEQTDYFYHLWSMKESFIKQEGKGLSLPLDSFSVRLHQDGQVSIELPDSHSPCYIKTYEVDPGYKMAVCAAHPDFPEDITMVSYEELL

[3] = molecular target: T3, B. subtilis Sfp-PPTase (Bacillus subtilis, UniProt P39135); assay: Sfp-PPTase qHTS assay; format: biochemical; conditions: for IC50 ± SD: triplicate; for Sfp-PPTase inhibitory activity in words: SAR discussion
T3 sequence (P39135 1-224): T2 sequence (P39135 1-224)

[4] = system: B. subtilis (HM489); assay: B. subtilis HM489 antibacterial assay; format: cell-based, Bacillus subtilis; conditions: cellular ATP content, Bac-Titer Glo
[5] = system: HepG2 cells; assay: HepG2 cytotoxicity counterscreen; format: cell-based, human; conditions: cellular ATP content, CellTiter-Glo, 48 hr
[6] = system: B. subtilis; assay: MIC determination, broth dilution, B. subtilis; format: cell-based, Bacillus subtilis; conditions: for MIC: Bacillus subtilis
Summary of the method: (§1)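 Bacterial MIC followed NCCLS M07 broth microdilution. Test compound in DMSO (1 μL) added to 50 μL cation-adjusted Mueller Hinton II broth, then ~1 × 10^3 cfu from overnight liquid culture. Incubated at 30–37 °C for 16–20 h. MIC taken as the first well without visible growth. For imaging, 0.7% w/v resazurin (10 μL) added, then 4 h at 37 °C.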

[7] = Mouse liver microsome stability; format: in vitro ADME
[8] = system: P. aeruginosa; assay: MIC determination, broth dilution, P. aeruginosa; format: cell-based, Pseudomonas aeruginosa; conditions: ATCC9028
Summary of the method: as §1

[9] = Compound stability in aqueous media and buffers; format: physicochemical; conditions: pH range 2–9, PBS and HEPES
[10] = system: S. aureus and B. subtilis; assay: Minimum bactericidal concentration determination; format: cell-based
[11] = system: Candida albicans; assay: MIC determination, broth dilution, fungi; format: cell-based; conditions: C. albicans ATCC90028 and ATCC96901
Summary of the method: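 Fungal MIC followed NCCLS M27 broth microdilution against fluconazole-sensitive and fluconazole-resistant C. albicans strains. Inoculum was made by suspending 2-day-old colonies in RPMI 1640, ~1 × 10^3 cfu per well, with test compound in DMSO. Incubated at 30–37 °C for 48 h. MIC read visually as the first well without growth.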

[12] = molecular target: CYP2D6 (Homo sapiens, UniProt P10635); assay: CYP2D6 inhibition; format: in vitro ADME; conditions: 2D6, 3 μM, substrate dextromethorphan
[13] = system: S. aureus BK2395 (PFGE USA500); assay: Mouse model of S. aureus septicemia; format: in vivo; conditions: 55 30 mpk, vancomycin 50 mpk; 4, 24, 48 hours post infection
[14] = PAMPA passive permeability; format: in vitro ADME
[15] = system: E. coli BW25113; assay: Checkerboard synergy experiment with PAβN; format: cell-based, Escherichia coli; conditions: top concentrations tested
Summary of the method: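 Checkerboard broth dilution in E. coli BW25113 combining test compound with PAβN over concentration grids. Resazurin added (10 μL, 0.7% w/v) and incubated a further 4 h at 37 °C; purple wells scored as no metabolically active bacteria. At each test-compound concentration, the lowest PAβN concentration halting growth was recorded. FIC index was estimated as combined potency relative to the single components.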

[16] = system: E. coli; assay: MIC determination, broth dilution, E. coli; format: cell-based, Escherichia coli; conditions: E. coli K12 and BW25113
Summary of the method: as §1

[17] = system: B. subtilis 168; assay: Membrane damage assessment; format: cell-based, Bacillus subtilis; conditions: 15 min incubation, up to 10-fold MIC, Syto9/propidium iodide
Summary of the method: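 B. subtilis membrane integrity assessed by fluorescence microscopy with Syto9, which stains all cells, and propidium iodide, which enters only compromised cells. […] Stained cells were counted.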

[18] = system: E. coli JW0451 (ΔacrB); assay: Broth dilution with efflux-defective E. coli mutant; format: cell-based, Escherichia coli
Summary of the method: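 Broth microdilution: test compound in DMSO (1 μL) added to 50 μL cation-adjusted Mueller Hinton II broth, then ~1 × 10^3 cfu inoculum from overnight culture. Incubated at 30–37 °C for 16–20 h. MIC scored visually as the first well without growth. Efflux-defective ΔacrB strain JW0451 tested alongside wild-type BW25113.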

[19] = In vivo PK in male CD1 mice; set-up: species or system mouse
[20] = system: clinical strains of MRSA; assay: MIC against clinical strains of S. aureus; format: cell-based, Staphylococcus aureus; conditions: all strains tested

Chain of CYP2D6 (P10635 whole entry): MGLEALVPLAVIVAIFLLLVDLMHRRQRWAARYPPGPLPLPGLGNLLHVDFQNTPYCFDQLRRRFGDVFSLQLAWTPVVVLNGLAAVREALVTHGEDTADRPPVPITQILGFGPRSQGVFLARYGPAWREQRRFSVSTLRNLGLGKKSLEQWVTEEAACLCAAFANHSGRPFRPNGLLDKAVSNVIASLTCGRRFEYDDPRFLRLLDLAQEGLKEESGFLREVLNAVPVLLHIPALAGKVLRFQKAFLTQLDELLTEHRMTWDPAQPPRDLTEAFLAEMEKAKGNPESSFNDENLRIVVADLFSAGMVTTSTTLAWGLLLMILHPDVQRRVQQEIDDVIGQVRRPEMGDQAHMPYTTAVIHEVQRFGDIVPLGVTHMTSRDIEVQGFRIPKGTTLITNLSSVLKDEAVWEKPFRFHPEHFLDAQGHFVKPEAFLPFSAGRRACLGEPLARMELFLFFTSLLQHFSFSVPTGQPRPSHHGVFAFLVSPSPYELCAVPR

Compound: C/N=c1\nc(-c2ccccc2)n(-c2ccccc2)s1 [SCH-202676, reference compound]
- inhibition of the human PPTase [1]: observed inhibition
- reversibility of inhibition of Sfp [2]: irreversible inhibitor

Compound: Cc1ccnc(N(C)C(=S)N2CCN(c3cccc(C(F)(F)F)c3)CC2)c1 [Compound 19]
- IC50 ± SD ([3]; Table 1, HTS assay): inactive

Compound: Cc1ccnc(NC(=S)N2CCC(Nc3cccc(C(F)(F)F)c3)CC2)c1 [Compound 63, N-(4-Methylpyridin-2-yl)-4-((3-(trifluoromethyl)phenyl)amino)piperidine-1-carbothioamide Trifluoroacetate]
- cytotoxicity (HepG2), IC50 [5]: inactive

Compound: Cc1cc(C)nc(NC(=S)N2CCN(c3ccc(Cl)cc3C(F)(F)F)CC2)c1 [Compound 41, 4-(4-Chloro-2-(trifluoromethyl)phenyl)-N-(4,6-dimethylpyridin-2-yl)piperazine-1-carbothioamide Trifluoroacetate]
- cytotoxicity (HepG2), IC50 [5]: inactive

Compound: COc1ccnc(NC(=S)N2CCN(c3ncc(C(F)(F)F)cc3Cl)CC2)c1 [Compound 55, 4-(3-Chloro-5-(trifluoromethyl)pyridin-2-yl)-N-(4-methoxypyridin-2-yl)piperazine-1-carbothioamide Trifluoroacetate]
- cytotoxicity (HepG2), IC50 [5]: inactive
- concentration inhibiting the growth of B. subtilis ([6]; broth dilution, resazurin): 1.7 µg/mL
- microsomal stability without NADPH ([7]; absence of NADPH cofactor, 1 h): completely stable
- half-life ([7]; mouse, liver microsomes, microsomal stability (T1/2, min), mouse liver microsomes, with NADPH): 49.5 min
- growth inhibition of P. aeruginosa [8]: No growth inhibition
- degradation in aqueous media, buffers and mouse plasma [9]: no signs of degradation
- type of antibacterial activity [10]: bactericidal activity
- growth inhibition of fungal organisms [11]: No growth inhibition
- inhibition of the human PPTase [1]: no inhibition; also recorded: null activity
- CYP inh (3 μM) (%) [12]: 25 (2D6) %
- survival in mouse sepsis model [13]: did not increase survival
- PAMPA [14]: 1122 × 10^–6 cm/s
- antibacterial activity of the single compound against BW25113 [15]: neither compound alone was found to possess antibacterial activity
- growth inhibition of E. coli [16]: No growth inhibition
- bacterial cell membrane integrity [17]: continued cellular viability
- lowest concentration to which the ΔacrB strain is susceptible ([18]; E. coli JW0451, lesion in acrB locus): 12.5 µg/mL
- lowest concentration inhibiting bacterial growth (Figure 4B) ([18]; legend: disruption of tolC): 12 µM
- adverse clinical observations ([19]; iv 3 and ip 30 mg/kg, 24 h period): did not result in any adverse clinical observations
- time for which exposure exceeds the in vitro antibacterial MIC value ([19]; total drug concentration): over 8 h
- spread of potencies over the panel of clinical isolates [20]: ≤ 3 fold

Compound: FC(F)(F)c1cccc(N2CCN(C(=S)Nc3ccncc3)CC2)c1 [Compound 6]
- IC50 ± SD ([3]; Table 1, HTS assay): inactive

Compound: Cc1ccnc(NC(=N)N2CCN(c3cccc(C(F)(F)F)c3)CC2)c1 [Compound 13]
- IC50 ± SD ([3]; Table 1, HTS assay): inactive

Compound: NC(N)=NCCC[C@H](NC(=O)[C@@H](N)Cc1ccccc1)C(=O)Nc1ccc2ccccc2c1 [PAβN, phenylarginine-β-naphthamide, reference compound] (H-Phe-Arg-βNA)
- antibacterial activity of the single compound against BW25113 [15]: neither compound alone was found to possess antibacterial activity

Compound: FC(F)(F)c1cccc(N2CCN(C(=S)Nc3cc(C(F)(F)F)ccn3)CC2)c1 [Compound 4]
- IC50 ± SD ([3]; Table 1, HTS assay): inactive

Compound: Cc1ccnc(NC(=S)N2CCN(c3ccccc3C(F)(F)F)CC2)c1 [Compound 22, N-(4-Methylpyridin-2-yl)-4-(2-(trifluoromethyl)phenyl)piperazine-1-carbothioamide Trifluoroacetate]
- cytotoxicity (HepG2), IC50 [5]: inactive

Compound: Cc1cc(C)nc(NC(=C(C#N)C#N)N2CCN(c3cccc(C(F)(F)F)c3)CC2)c1 [Compound 15]
- Sfp-PPTase inhibitory activity in words [3]: complete loss of activity
- IC50 ± SD ([3]; Table 1, HTS assay): inactive

Compound: CN[C@H](CC(C)C)C(=O)N[C@H]1C(=O)N[C@@H](CC(N)=O)C(=O)N[C@H]2C(=O)N[C@H]3C(=O)N[C@H](C(=O)N[C@H](C(=O)O)c4cc(O)cc(O)c4-c4cc3ccc4O)[C@H](O)c3ccc(c(Cl)c3)Oc3cc2cc(c3O[C@@H]2O[C@H](CO)[C@@H](O)[C@H](O)[C@H]2O[C@H]2C[C@](C)(N)[C@H](O)[C@H](C)O2)Oc2ccc(cc2Cl)[C@H]1O [vancomycin, reference compound]
- survival in mouse sepsis model [13]: completely protected animals from morbidity

Continued, in another order:

- IC50 ± SD ([3]; Table 1, HTS assay): inactive
- Sfp-PPTase IC50 ([3]; Table 4, HTS assay): inactive
Compound: Cc1ccnc(NC(=O)N2CCN(c3cccc(C(F)(F)F)c3)CC2)c1 [Compound 12, N-(4-Methylpyridin-2-yl)-4-(3-(trifluoromethyl)phenyl)piperazine-1-carboxamide Trifluoroacetate]
- B. subtilis (HM489) IC50 [4]: inactive

- reversibility of inhibition of Sfp [2]: completely reversible inhibition
Compound: Cc1ccnc(NC(=S)N2CCN(c3cccc(C(F)(F)F)c3)CC2)c1 [Compound 1, N-(4-Methylpyridin-2-yl)-4-(3-(trifluoromethyl)phenyl)piperazine-1-carbothioamide Trifluoroacetate]

- Sfp-PPTase inhibitory activity in words [3]: all activity is lost
- IC50 ± SD ([3]; Table 3, HTS assay): inactive
Compound: Cc1ccnc(NC(=S)NC2CN(c3cccc(C(F)(F)F)c3)C2)c1 [Compound 59]

- Sfp-PPTase inhibitory activity in words [3]: lost all activity
- IC50 ± SD ([3]; Table 3, HTS assay): inactive
Compound: Cc1ccnc(NC(=S)NCCN(C)c2cccc(C(F)(F)F)c2)c1 [Compound 57]

- IC50 ± SD ([3]; Table 1, HTS assay): inactive
Compound: Cc1ccnc(NC(=S)NC2CCN(c3cccc(C(F)(F)F)c3)CC2)c1 [Compound 20]

- IC50 ± SD ([3]; Table 1, HTS assay): inactive
Compound: Cc1cccc(NC(=S)N2CCN(c3cccc(C(F)(F)F)c3)CC2)c1 [Compound 5]

- MIC [6]: ~2 µg/mL
Compound: CCCCCCCCCCCCCCCC[N+](C)(C)C [CTAB, cetyltrimethylammonium bromide]
- bacterial cell membrane integrity [17]: rapid compromise of bacterial cell integrity

- inhibition of the human PPTase [1]: observed inhibition
- reversibility of inhibition of Sfp [2]: reversible
Compound: Nc1ncnc2c1ncn2[C@@H]1O[C@H](COP(=O)(O)O)[C@@H](OP(=O)(O)O)[C@H]1O [PAP, 3′-phosphoadenosine 5′-monophosphate, reference compound]

- Sfp-PPTase inhibitory activity in words [3]: lost all activity
- IC50 ± SD ([3]; Table 3, HTS assay): inactive
Compound: Cc1ccnc(NC(=S)NCCNc2cccc(C(F)(F)F)c2)c1 [Compound 58]

- MIC [6]: ~2 µg/mL (≈ 6.19 µM)
Compound: O=C(N[C@H](CO)[C@H](O)c1ccc([N+](=O)[O-])cc1)C(Cl)Cl [Chloramphenicol]
- bacterial cell membrane integrity [17]: continued cellular viability

- Sfp-PPTase inhibitory activity in words [3]: complete loss of activity
- IC50 ± SD ([3]; Table 1, HTS assay): inactive
Compound: Cc1cc(C)nc(N/C(=N/C#N)N2CCN(c3cccc(C(F)(F)F)c3)CC2)c1 [Compound 14]

- IC50 ± SD ([3]; Table 1, HTS assay): inactive
Compound: Cc1cc(C)nc(Nc2nnc(N3CCN(c4cccc(C(F)(F)F)c4)CC3)s2)c1 [Compound 16]
